Experimental data taken from paper PMC9773939 (ACS Omega, 2022).

Experiments:
[1] = test system: L. infantum promastigotes; experiment: Nitrite concentration by Griess test, L. infantum promastigote culture; format: cell-based; details: 5 days, 25, 50 and 100 μM
Outline: (§1)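 L. infantum promastigote or T. cruzi epimastigote cultures (5 × 10^6 parasites/well) were incubated 5 days with test compound at 25, 50 and 100 μM, with untreated wells as controls. Supernatants were mixed with 1% sulfanilamide in 50% acetic acid, then after 15 min with 1% N-naphthylethylenediamine in 50% acetic acid, and read at 540 nm. Nitrite (μM) was taken from a sodium nitrite standard curve (detection limit 1.56 μM). Run in triplicate.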

[2] = test system: T. cruzi epimastigotes; experiment: Nitrite concentration by Griess test, T. cruzi epimastigote culture; format: cell-based; details: 5 days, 25, 50 and 100 μM
Outline: as §1

[3] = test system: epimastigotes of T. cruzi; experiment: In vitro anti-T. cruzi evaluation on epimastigotes; format: cell-based, T. cruzi (CL Brener clone); details: for S.I.T.cruzi (selectivity index), column epimastigote, IC50 (μM) T. cruzi (S.I.T.cruzi): CC50 (J774.1A) / IC50 of epimastigotes (T. cruzi); for IC50: Trypanosoma cruzi, 120 h, read-out: epimastigote, IC50 T. cruzi
Outline: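 Turbidity (A595) was read at day 0 and day 5. PGI was calculated relative to untreated controls, with single-point PGI at 25 μM. IC50 is the concentration […]. At least three experiments.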

[4] = test system: J774.1A macrophages; experiment: Cytotoxicity on J774.1A macrophages; format: cell-based; details: read-out: J774.1A macrophage, CC50; 48 h, MTT
Outline: (§2)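 Peritoneal or J774.1A macrophages were grown in DMEM with 10% heat-inactivated FBS, L-glutamine and penicillin/streptomycin. Cells were seeded at 5 × 10^4 cells/well for 24 h at 37 °C, 5% CO2, then given test compound at 10–100 μM (from 25,000 μM DMSO stock) for 48 h. MTT (0.4 mg/mL, 4 h, 37 °C) was dissolved in DMSO and read at 570 nm. Cytotoxicity was expressed relative to negative controls. At least three experiments.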

[5] = test system: peritoneal macrophages; experiment: Cytotoxicity on primary peritoneal macrophages; format: cell-based, mouse; details: read-out: peritoneal macrophage, CC50; 48 h, MTT
Outline: as §2

[6] = test system: promastigotes of L. infantum; experiment: In vitro growth inhibition of L. infantum promastigotes; format: cell-based, Leishmania infantum (MHOM MA67I7MAP263); details: Leishmania infantum, 72 h, read-out: promastigote, IC50 L. infantum
Outline: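 L. infantum MHOM MA67I7MAP263 promastigotes at 2 × 10^6 parasites/mL were exposed to 0.5–25 μM test compound for 72 h at 25 °C. Dilutions came from a 3000 μM DMSO stock, with final DMSO ≤1%. MTT (0.4 mg/mL) was added for 4 h at 37 °C, formazan was dissolved in DMSO and read at 570 nm. Inhibition was calculated against untreated controls. At least three experiments, mean ± SD.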

[7] = test system: amastigotes of L. braziliensis; experiment: Ex vivo antiamastigote activity of L. braziliensis; format: cell-based, L. braziliensis (MHOM/BZ/82/M2903); details: for S.I.Leishmania (selectivity index): CC50 (peritoneal macrophage) / IC50 (amastigotes of L. braziliensis); for IC50: Leishmania braziliensis, 48 h, read-out: amastigote, IC50 L. braziliensis
Outline: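 L. braziliensis MHOM/BZ/82/M2903 amastigotes were taken from footpad lesions of infected BALB/c mice. Macrophages were removed by brief centrifugation (3000 rpm, 2–3 min). Amastigotes were kept at 37 °C, pH 5.5, in supplemented M199 with 10% FCS. At 2 × 10^6/mL they were exposed to 1.0–50.0 μM test compound (controls 1% DMSO). At 48 h parasites were counted in a Neubauer chamber against untreated controls. S.I. = peritoneal macrophage CC50 / amastigote IC50.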

[8] = test system: promastigotes of L. braziliensis; experiment: In vitro growth inhibition of L. braziliensis promastigotes; format: cell-based, Leishmania (V) braziliensis (MHOM/BR/75/M2903); details: Leishmania braziliensis, read-out: promastigote, IC50 L. braziliensis
[9] = Solubility, qualitative remarks; format: physicochemical; details: qualitative remark
[10] = Cytotoxicity on primary peritoneal macrophages; format: cell-based, mouse; details: mouse, primary peritoneal macrophages, peritoneal macrophage, CC50, 48 h, MTT
Outline: as §2

[11] = test system: epimastigotes of T. cruzi; experiment: Antifolate activity: IC50 on T. cruzi epimastigotes with and without folic acid; format: cell-based; details: presence vs absence of D,L-folic acid
Outline: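 T. cruzi epimastigotes were treated with test compound with or without D,L-folic acid, following the epimastigote turbidimetric viability protocol (120 h, 25 °C, A595). IC50 was determined in each condition and compared.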

[12] = test system: promastigotes of L. infantum; experiment: Effect of metal cations on IC50 on L. infantum promastigotes; format: cell-based; details: Leishmania parasites, metal cation at 1 μM
Outline: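 L. infantum promastigotes were treated with test compound alone or with a metal cation (Fe3+, Cu2+ or Zn2+) at 1 μM, following the promastigote MTT viability protocol. IC50 was determined with and without the cation and compared.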

[13] = test system: promastigotes of L. infantum; format: cell-based; details: presence vs absence of D,L-folic acid
Outline: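 L. infantum promastigotes were treated with test compound with or without D,L-folic acid, following the promastigote MTT viability protocol (72 h, 25 °C, formazan read at 570 nm). IC50 was determined in each condition and compared.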

[14] = Cytotoxicity on J774.1A macrophages; format: cell-based; details: mouse, J774.1A macrophages, J774.1A macrophage, CC50, 48 h, MTT
Outline: as §2

[15] = Oxidative decomposition followed by NMR; format: physicochemical; details: 2 weeks of incubation with H2O2
[16] = test system: Salmonella typhimurium TA 98 strain; experiment: Mutagenicity Ames test; format: cell-based

Row | IC50 [7] [µM] | solubility in culture [9] | change of IC50 on addition of folic acid (FA) [11] | Compound | S.I.T.cruzi (selectivity index), column epimastigote, IC50 (μM) T. cruzi (S.I.T.cruzi) [3] | IC50 [3] [µM] | CC50 [4] [µM] | IC50 [6] [µM] | S.I.Leishmania (selectivity index) [7] | IC50 [8] [µM] | CC50 at 48 h [10] [µM] | also measured
1 | – | – | – | O=c1[nH]c(-c2ccc(Cl)cc2)nc2ccccc12 [2-(4-chlorophenyl)quinazolin-4(3H)-one, reference compound] | – | – | – | – | – | – | – | nitrite ion production (Griess test) [1]: No production was detected; nitrite ion production (Griess test) [2]: No production was detected
2 | 8.26 ± 0.45 | – | – | NNc1nc(-c2ccccc2)nc2ccccc12 [3a, (Z)-1-(2-phenylquinazolin-4(3H)-ylidene)hydrazine] | <3.6 | > 25 | 90.2 ± 4.32 | 12.7 ± 0.74 | 7.4 | 4.53 ± 0.23 | – | CC50 [5]: 61 ± 2.34 µM
3 | 7.41 ± 0.39 | appreciable solubility | – | NNc1nc(-c2ccc(F)cc2)nc2ccccc12 [3b, (Z)-1-(2-(4-fluorophenyl)quinazolin-4(3H)-ylidene)hydrazine] | >6.7 | 17.9 ± 1.21 | – | 5.01 ± 0.31 | – | 3.85 ± 0.17 | > 100 | –
4 | 8.96 ± 0.53 | appreciable solubility | Increasing IC50 values by about twofold | NNc1nc(-c2ccc(Cl)cc2)nc2ccccc12 [3c, (Z)-1-(2-(4-chlorophenyl)quinazolin-4(3H)-ylidene)hydrazine] | 9.1 | 11.5 ± 0.49 | – | 1.56 ± 0.09 | – | 5.12 ± 0.32 | 89.9 ± 3.77 | nitrite ion production (Griess test) [1]: appreciable amount of nitrite ion in sub-micromolar ranges; nitrite ion production (Griess test) [2]: appreciable amount of nitrite ion in sub-micromolar ranges; change of IC50 in the presence of Cu2+ [12]: increase in IC50 values; change of IC50 on addition of folic acid (FA) [13]: modest increase in IC50; CC50 at 48 h [14]: 105 ± 5.66 µM; decomposition under oxidative conditions [15]: decomposed in at least three additional products; revertants number ([16]; dose 27.9 μg/plate): 8.0 ± 2.0; revertants number ([16]; dose 37.2 μg/plate): 4.5 ± 2.0; revertants number ([16]; dose 55.8 μg/plate): 5.0 ± 0.5; revertants number ([16]; dose 111.7 μg/plate): 8.0 ± 1.0; revertants number ([16]; dose 335.0 μg/plate): 9.5 ± 0.5
5 | 12.7 ± 0.78 | – | Increasing IC50 values by about twofold | NNc1nc(-c2ccc(Br)cc2)nc2ccccc12 [3d, (Z)-1-(2-(4-bromophenyl)quinazolin-4(3H)-ylidene)hydrazine] | 5.5 | 14.3 ± 0.87 | 78.6 ± 3.99 | 2.13 ± 0.12 | 6.2 | 6.2 ± 0.38 | – | CC50 [5]: 78 ± 3.89 µM
6 | 14 ± 0.89 | – | Increasing IC50 values by about twofold | Cc1ccc(-c2nc3ccccc3/c(=N/N)[nH]2)cc1 [3e, (Z)-1-(2-(4-Methylphenyl)quinazolin-4(3H)-ylidene)hydrazine] | 6.4 | 18 ± 1.11 | – | 1.2 ± 0.08 | 6.1 | 10.1 ± 0.48 | 84.8 ± 3.67 | change of IC50 in the presence of Cu2+ [12]: increase in IC50 values; CC50 at 48 h [14]: 115 ± 5.43 µM
7 | 8.43 ± 0.51 | appreciable solubility | – | NNc1nc(-c2cccc(Cl)c2)nc2ccccc12 [3f, (Z)-1-(2-(3-chlorophenyl)quinazolin-4(3H)-ylidene)hydrazine] | no active | > 25 | > 120 | 4.55 ± 0.29 | – | 5.63 ± 0.36 | > 100 | –
